Key:
[1] = Cytotoxicity against human L3.6pl cells assessed as inhibition of cell growth measured after 72 hrs by ATPlite assay; assay type: toxicity, cell-based
CHO-K1 [2] = assay: Cytotoxicity against chinese hamster CHO-K1 cells assessed as decrease in cell viability measured after 48 hrs by ATPlite assay; assay type: toxicity, cell-based, Cricetulus griseus; details: cho-k1, 48 h
How it was run: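 CHO-K1 cells dosed alone in 384-well format in parallel with Assays 1 and 2; MTC taken as highest concentration giving ≥90% relative growth versus untreated control; typical error ±10% (n = 3).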

L3.6pl = assay: Cytotoxicity against human L3.6pl cells assessed as cell viability measured after 72 hrs by ATPlite assay; assay type: toxicity, cell-based
How it was run: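 L3.6pl human pancreatic cancer cells in 96-well format were exposed to compound alone for 72 h. Growth was expressed relative to an untreated control. MTC is the highest concentration with relative growth still >90%. […] Data come from two or more experiments, each run in triplicate (n ≥ 6).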

[3] = Inhibition of spermidine uptake chinese hamster CHO-K1 cells assessed as decrease in cell growth by measuring cellular ATP content measured after 48 hrs in presence of DFMO and spermidine by ATPlite assay; assay type: functional, cell-based; details: Cricetulus griseus, CHO-K1, 48 h
CHO-K1 [4] = assay: Inhibition of spermidine uptake in chinese hamster CHO-K1 cells assessed as decrease in cell growth by measuring cellular ATP content measured after 48 hrs in presence of DFMO and spermidine by ATPlite assay; details: Cricetulus griseus, CHO-K1, 48 h

| Structure (SMILES) | IC50 at 72 h [1] [µM] | MTC (CHO-K1 [2]) [µM] | MTC (L3.6pl) [µM] | EC50 [3] [µM] | EC50 (CHO-K1 [4]) [µM] |
| --- | --- | --- | --- | --- | --- |
| COc1ccc(C(=O)Nc2ccc(N3CCCN(c4ncccn4)CC3)cc2C(=O)O)cc1 | > 30 | > 40 | 25 | 12 |  |
| O=C(Nc1ccc(N2CCN(C3CCCCC3)CC2)cc1C(=O)O)c1ccc(F)cc1 |  | > 40 |  |  | > 40 |
| COc1ccc(C(=O)Nc2ccc(N3CCN(c4cc(Cl)ccc4C)CC3)cc2C(=O)O)c(OC)c1 | 61.6 | > 40 | 40 | > 40 | > 40 |
| COc1ccccc1C(=O)Nc1ccc(N2CCC(c3ccccc3)CC2)cc1C(=O)O | 46.3 | > 40 | 9 | 18 | 21 |
| Cc1ccc(C(=O)Nc2ccc(N3CCN(c4cc(Cl)ccc4C)CC3)c(C(=O)O)c2)cc1 |  | 12 |  |  | 5 |
| COC(=O)c1cc(N2CCN(c3cc(Cl)ccc3C)CC2)ccc1NC(=O)c1ccc(OC)cc1OC |  | > 40 |  | > 40 | > 40 |
| Cc1ccc(CC(=O)Nc2ccc(N3CCN(c4ccccc4Cl)CC3)cc2C(=O)O)cc1 |  | > 40 |  | 16 | 32 |
| O=C(Nc1ccc(N2CCN(c3ccccc3F)CC2)c(C(=O)O)c1)c1ccc(Cl)cc1 |  | > 40 |  |  | > 40 |
| COc1ccc(C(=O)Nc2ccc(N3CCN(c4ccccc4)CC3)cc2C(=O)O)cc1 |  | 17 |  | > 40 | 15 |
| Cc1cccc(N2CCN(c3ccc(NC(=O)c4ccccc4F)cc3C(=O)O)CC2C)c1 (centres undefined) |  | > 40 |  |  | > 40 |
| COc1ccc(C(=O)Nc2ccc(N3CCN(c4cccc(C)c4)CC3)cc2C(=O)O)cc1 |  | 22 |  | > 40 | 16 |
| COc1ccc(C(=O)Nc2ccc(N3CCN(c4ccc(C(C)=O)cc4)CC3)cc2C(=O)O)cc1 |  | 20 |  | > 40 | 21 |
| COc1ccccc1C(=O)Nc1ccc(N2CCN(Cc3ccccn3)CC2)cc1C(=O)O | > 100 | > 40 | 10 |  | 10 |
| COc1ccccc1N1CCN(c2ccc(NC(=O)c3ccccc3)cc2C(=O)O)CC1 |  | > 40 |  |  | > 40 |
| Cc1cccc(N2CCN(c3ccc(NC(=O)c4ccccc4Cl)c(C(=O)O)c3)CC2)c1C |  | 26 |  |  | 22 |
| COc1ccccc1C(=O)Nc1ccc(N2CCN(C(=O)c3ccccn3)CC2)cc1C(=O)O | > 10 | > 40 | 10 | > 40 | > 40 |
| COc1ccc(N2CCN(c3ccc(NC(=O)C4CCCCC4)cc3C#N)CC2)cc1 |  | 17 |  | > 40 | 23 |
| CCOC(=O)N1CCN(c2ccc(NC(=O)c3ccc(OC)cc3)c(C(=O)O)c2)CC1 |  | 34 |  | > 40 | > 40 |
| Cc1ccccc1C(=O)Nc1ccc(N2CCN(c3cc(Cl)ccc3C)CC2)c(C(=O)O)c1 |  | > 40 |  | > 40 | > 40 |
| CCN(CC)C(=O)CN1CCN(c2ccc(NC(=O)c3ccc(OC)cc3)c(C(=O)O)c2)CC1 |  | 28 |  | > 40 | > 40 |
| COc1ccc(C(=O)Nc2ccc(N3CCC(C(N)=O)CC3)cc2C(=O)O)cc1 |  | 22 |  | > 40 | > 40 |
| COc1ccccc1C(=O)Nc1ccc(CN2CCN(c3ccccn3)CC2)cc1C(=O)O | > 10 | > 40 | 10 | > 40 | > 40 |
| Cc1ccc(C)c(N2CCN(c3ccc(N4C(=O)CC(c5ccccc5)C4=O)cc3[N+](=O)[O-])CC2)c1 (centres undefined) |  | 32 |  |  | 27 |

| Structure (SMILES) | IC50 at 72 h [1] [µM] | MTC (CHO-K1 [2]) [µM] | MTC (L3.6pl) [µM] | EC50 [3] [µM] | EC50 (CHO-K1 [4]) [µM] |
| --- | --- | --- | --- | --- | --- |
| COc1ccccc1N1CCN(c2ccc(NC(=O)c3ccccc3-c3cccs3)cc2C(=O)O)CC1 |  | > 40 |  | > 40 | 27 |
| COc1ccc(C(=O)Nc2ccc(N3CCN(c4cccc(Cl)c4)CC3)cc2C(=O)O)cc1 |  | 20 |  |  | 17 |
| Cc1cccc(N2CCN(c3ccc(NC(=O)c4cccc(Cl)c4)c(C(=O)O)c3)CC2)c1C |  | 10 |  |  | 8 |
| COc1ccccc1C(=O)Nc1ccc(N2CCN(CCCc3ccccc3)CC2)cc1C(=O)O | > 10 | > 40 | 10 | > 40 | > 40 |
| COc1ccc(C(=O)Nc2ccc(N3CCN(C4CCCCC4)CC3)cc2C(=O)O)cc1 |  | > 40 |  |  | > 40 |
| COc1ccc(C(=O)Nc2ccc(N3CCN(c4ccccc4F)CC3)cc2C(=O)O)cc1 |  | 25 |  |  | 33 |
| COc1ccccc1C(=O)Nc1ccc(N2CCN(Cc3ccccc3)CC2)cc1C(=O)O | > 10 | > 40 | 10 | > 40 | > 40 |
| Cc1ccc(C)c(N2CCN(c3ccc(NC(=O)c4ccc(Cl)cc4)cc3C(=O)O)CC2)c1 |  | > 40 |  |  | > 40 |
| COC(=O)c1cc(N2CCN(c3cc(Cl)ccc3C)CC2)ccc1NC(=O)c1ccccc1OC |  | > 40 |  | > 40 | > 40 |
| COc1ccccc1N1CCN(c2ccc(N3C(=O)CCC3=O)cc2[N+](=O)[O-])CC1 |  | 27 |  |  | 30 |
| COc1ccccc1C(=O)Nc1ccc(N2CCN(c3ccccn3)CC2)cc1 | > 10 | 14 | 10 | > 40 | > 40 |
| COc1ccc(C(=O)Nc2ccc(N3CCN(c4cc(Cl)ccc4C)CC3)c(C(=O)O)c2)cc1 |  | 14 |  |  | 5 |
| COc1ccc(C(=O)Nc2ccc(N3CCC(N4CCCCC4)CC3)cc2C(=O)O)cc1 |  | > 40 |  |  | > 40 |
| COc1ccc(C(=O)Nc2ccc(N3CCN(c4ccc(OC)cc4)CC3)cc2C(=O)O)cc1 |  | > 40 |  | > 40 | > 40 |
| COc1ccccc1C(=O)Nc1ccc(N2CCN(c3cccc(C)c3C)CC2)cc1C(=O)O | 22.9 | 28 | 8 | 2 | 23 |
| CCOc1ccccc1N1CCN(c2ccc(NC(=O)c3ccc(OC)cc3)c(C(=O)O)c2)CC1 | > 20 | 37 | 10 |  | 20 |
| COCCNC(=O)CN1CCN(c2ccc(NC(=O)c3ccc(OC)cc3)c(C(=O)O)c2)CC1 |  | > 40 |  |  | > 40 |
| COC(=O)c1cc(N2CCN(c3cc(Cl)ccc3C)CC2)ccc1NC(=O)c1ccc(OC)cc1 |  | > 40 |  | > 40 | > 40 |
| COc1ccccc1C(=O)Nc1ccc(N2CCN(c3ccccn3)CC2)cc1C(=O)O | > 100 | 21 | 2 | 4 |  |
| COc1ccc(CC(=O)Nc2ccc(N3CCN(c4cc(Cl)ccc4C)CC3)cc2C(=O)O)cc1 |  | 24 |  | 32 | 25 |
| COc1ccccc1N1CCN(c2ccc(NC(=O)c3ccccc3Cl)c(C(=O)O)c2)CC1 |  | 36 |  | 16 | 26 |
| COC(=O)c1cc(CN2CCN(c3ccccn3)CC2)ccc1NC(=O)c1ccccc1OC |  | > 20 |  | > 20 | > 20 |

Reference: ChEMBL document CHEMBL5150043, “Discovery of Anthranilic Acid Derivatives as Difluoromethylornithine Adjunct Agents That Inhibit Far Upstream Element Binding Protein 1 (FUBP1) Function” (J Med Chem, 2022)
